Positions count from the first letter of the chain named. Activity calls are given as the source filed them.
How the values were obtained:
[1] = test system: Mus musculus; experiment: Analgesic activity in cerulein-induced mouse model of acute pancreatitis assessed as reduction in myeloperoxidase activity at 10 mg/kg, ip administered at 2 hrs interval for 10 hrs starting from post-first cerulein challenge and measured 12 hrs post-first cerulein challenge; assay type: functional, organism-based
Outline: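 Cerulein pancreatitis: 7 hourly i.p. injections of 50 µg/kg; 10 mg/kg compound i.p. at 2, 4, 6, 8 and 10 h. Mice killed at 12 h and pancreas harvested for MPO activity and H&E histology. Ten random fields per slide scored blind by two observers for edema, inflammatory infiltration and acinar necrosis; n = 6.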

[2] = test system: Potassium channel subfamily K member 2 (Homo sapiens), O95069 [Y285A]; experiment: Activation of recombinant human TREK1 Y285A mutant expressed in HEK293T cells assessed as increase in K+ current amplitude by whole cell voltage clamp electrophysiological analysis; assay type: cell-based
Outline: (§1)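 Transiently transfected HEK-293T cells, whole-cell voltage clamp. Held at -60 mV, 500-ms ramp -120 to +60 mV. Pipette (mM) 140 KCl, 5 EGTA, 10 HEPES, pH 7.4; external 145 NaCl, 4 KCl, pH 7.3. Compound diluted from 10 mM DMSO stock and applied extracellularly. Current increase over control fitted to concentration–response curves for EC50.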

[3] = test system: Mus musculus; experiment: Analgesic activity in mouse assessed as increase in tail flick latency time at 5 mg/kg, ip at 5 to 52 degC by tail immersion test; assay type: functional, organism-based
Outline: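 Male BALB/c or C57BL/6 mice, 6–8 weeks, acclimated in a holder 15 min/day for 3 days. Distal 3 cm of tail immersed at 5, 20, 40, 46 or 52 °C; flick latency recorded, cut-off 15 s. Compound i.p. in 5% DMSO/5% Tween 80/90% saline (1.25–10 mg/kg at 52 °C; 5 mg/kg across temperatures).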

[4] = target: T1, TREK-2 two-pore-domain K+ channel (Mus musculus, UniProt Q3LS20); experiment: Activation of recombinant mouse TREK2 expressed in HEK293T cells assessed as increase in K+ current amplitude by whole cell voltage clamp electrophysiological analysis; assay type: cell-based; outline: as §1
T1 sequence (Q3LS20 whole entry): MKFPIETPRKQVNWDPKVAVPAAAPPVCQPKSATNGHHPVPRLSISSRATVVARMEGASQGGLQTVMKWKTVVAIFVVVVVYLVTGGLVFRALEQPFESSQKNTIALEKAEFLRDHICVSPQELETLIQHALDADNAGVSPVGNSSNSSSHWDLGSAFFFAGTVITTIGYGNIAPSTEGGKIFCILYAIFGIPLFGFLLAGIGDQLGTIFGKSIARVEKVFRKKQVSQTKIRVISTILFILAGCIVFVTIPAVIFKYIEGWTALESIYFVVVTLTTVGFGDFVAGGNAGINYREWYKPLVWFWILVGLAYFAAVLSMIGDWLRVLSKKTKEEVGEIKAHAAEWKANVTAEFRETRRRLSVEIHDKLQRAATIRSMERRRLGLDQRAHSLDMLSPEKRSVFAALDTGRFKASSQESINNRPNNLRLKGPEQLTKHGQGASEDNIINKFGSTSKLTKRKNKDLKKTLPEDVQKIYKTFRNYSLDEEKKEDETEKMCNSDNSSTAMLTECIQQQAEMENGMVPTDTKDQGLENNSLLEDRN

[5] = test system: Mus musculus; experiment: Analgesic activity in mouse model of spared nerve injury assessed as reduction in number of hind paw lifting at 5 mg/kg, ip incubated for 30 mins measured within 5 mins by spontaneous pain test; assay type: functional, organism-based
Outline: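 SNI mice, day 7, acclimated 3 days on a wire-mesh floor. Compound 5 mg/kg i.p. Starting 30 min after injection, mice were videotaped for 5 min and left hindpaw flinches counted blind; n = 7.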

[6] = target: Potassium channel subfamily K member 2 (Homo sapiens, UniProt O95069, T156A); experiment: Activation of recombinant human TREK1 T156A mutant expressed in HEK293T cells assessed as increase in K+ current amplitude by whole cell voltage clamp electrophysiological analysis; assay type: cell-based; outline: as §1
[7] = target: Potassium channel subfamily K member 2 (Homo sapiens, UniProt O95069, F149A); experiment: Activation of recombinant human TREK1 F149A mutant expressed in HEK293T cells assessed as increase in K+ current amplitude by whole cell voltage clamp electrophysiological analysis; assay type: cell-based; outline: as §1
[8] = target: T2, Potassium channel subfamily K member 2 (Homo sapiens) (UniProt O95069); experiment: Activation of recombinant human TREK1 expressed in HEK293T cells assessed as change in single channel conductance by outside-out patch electrophysiological analysis; assay type: cell-based
T2 sequence (whole entry): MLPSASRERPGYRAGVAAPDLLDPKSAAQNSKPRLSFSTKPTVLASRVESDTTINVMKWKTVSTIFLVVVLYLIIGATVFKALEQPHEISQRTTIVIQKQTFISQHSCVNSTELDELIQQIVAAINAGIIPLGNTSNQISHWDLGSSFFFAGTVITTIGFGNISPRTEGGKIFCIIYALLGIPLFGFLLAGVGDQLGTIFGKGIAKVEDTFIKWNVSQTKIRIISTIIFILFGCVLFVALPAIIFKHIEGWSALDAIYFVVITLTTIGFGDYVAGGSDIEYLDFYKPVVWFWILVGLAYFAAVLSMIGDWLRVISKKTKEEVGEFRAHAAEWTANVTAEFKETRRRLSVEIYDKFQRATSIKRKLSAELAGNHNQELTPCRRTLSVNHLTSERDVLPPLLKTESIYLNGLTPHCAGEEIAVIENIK
Outline: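 Outside-out patches from HEK-293T cells transfected with human TREK-1 (pEGFP-N1). Pipettes 7–15 MΩ. Open probability measured at -60 and +60 mV. Conductance taken as first open-state current amplitude divided by voltage at ±60 mV.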

[9] = test system: Mus musculus; experiment: Analgesic activity in CFA-induced mouse model of chronic inflammatory pain assessed as reduction in mechanical allodynia at 5 mg/kg, ip measured up to 90 mins by von frey test; assay type: functional, organism-based
Outline: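 CFA (20 μl s.c.) injected into the left hindpaw of mice; compound given i.p. in DMSO/Tween 80/saline vehicle. Mice acclimated 3 days on a wire-mesh floor; mechanical threshold measured with von Frey filaments applied in ascending order.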

[10] = test system: T3, Potassium channel subfamily K member 2 (Homo sapiens), O95069 [I158A]; experiment: Activation of recombinant human TREK1 I158A mutant expressed in HEK293T cells assessed as increase in K+ current amplitude by whole cell voltage clamp electrophysiological analysis; assay type: cell-based; outline: as §1
T3 sequence (whole entry): T2 sequence (whole entry) with I158A

Sequence of Potassium channel subfamily K member 2 (Homo sapiens, UniProt O95069, F149A) (O95069 whole entry F149A): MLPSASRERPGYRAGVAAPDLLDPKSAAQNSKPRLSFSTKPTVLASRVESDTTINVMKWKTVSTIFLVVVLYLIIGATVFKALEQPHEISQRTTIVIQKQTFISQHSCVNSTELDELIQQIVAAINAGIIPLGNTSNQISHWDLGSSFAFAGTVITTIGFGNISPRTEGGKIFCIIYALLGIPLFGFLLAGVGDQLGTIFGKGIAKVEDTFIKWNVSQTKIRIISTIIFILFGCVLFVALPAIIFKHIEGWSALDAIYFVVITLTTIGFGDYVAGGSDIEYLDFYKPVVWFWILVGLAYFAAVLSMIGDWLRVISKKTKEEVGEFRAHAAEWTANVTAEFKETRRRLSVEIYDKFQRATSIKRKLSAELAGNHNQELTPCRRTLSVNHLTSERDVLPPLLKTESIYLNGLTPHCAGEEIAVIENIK
Sequence of Potassium channel subfamily K member 2 (Homo sapiens, UniProt O95069, T156A) (O95069 whole entry T156A): as the sequence (O95069 whole entry F149A) above, with A149F, T156A counted along it

Activity [2]: inactive
EC50 [4]: 11.3 µM
EC50 [6]: 7.57 µM
EC50 [7]: 22.4 µM
Activity [8]: inactive
Activity [10]: inactive
SMILES: Cc1ccc2nc(-c3ccc(NC(=O)[C@@H]4CC[C@H](C(=O)O)C4)cc3)sc2c1
Activity [1]: Active
Activity [3]: Active
Activity [5]: Active
Activity [9]: Active
